ChEMBL document CHEMBL1143905, “Synthesis of barbiturate-based methionine aminopeptidase-1 inhibitors” (Bioorg Med Chem Lett, 2008)

Assay: Inhibition of Escherichia coli methionine aminopeptidase 1
Method in brief: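 Coupled chromogenic assay at room temperature: 50 mM HEPES pH 7.5, 100 μM CoCl2, 400 μM Met-Pro-pNA substrate, 0.25–4.0 μM MetAP-1 enzyme, 10–25 μM proline aminopeptidase as coupling enzyme, varying inhibitor concentrations. pNA release read at 405 nm. Ki obtained by non-linear regression assuming a competitive steady-state model.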

Structure (SMILES)	Ki [µM]
O=C1NC(=O)C(=Cc2ccc(C(=O)O)cc2)C(=O)N1	335
O=C1NC(=O)C(=Cc2cccc([N+](=O)[O-])c2)C(=O)N1	29
CN1C(=O)C(=Cc2ccc([N+](=O)[O-])cc2)C(=O)N(C)C1=O	> 100
O=C1NC(=S)NC(=O)C1=Cc1ccccc1	> 100
COc1ccc(C=C2C(=O)N(C)C(=O)N(C)C2=O)cc1	> 100
CN1C(=O)C(=C/C=C/c2ccccc2)C(=O)N(C)C1=O	> 100
CN1C(=O)C(=Cc2cccc([N+](=O)[O-])c2)C(=O)N(C)C1=O	> 100
CN(C)c1ccc(/C=C/C=C2C(=O)NC(=S)NC2=O)cc1	17
CN1C(=O)C(=C/C=C/c2ccc(N(C)C)cc2)C(=O)N(C)C1=O	> 100
CN(C)c1ccc(C=C2C(=O)NC(=O)NC2=O)cc1	13
CN(C)c1ccc(C=C2C(=O)NC(=S)NC2=O)cc1	> 100
O=C1NC(=O)C(=C/C=C/c2ccccc2)C(=O)N1	12
COc1ccc(C=C2C(=O)NC(=O)NC2=O)cc1	25
O=C1NC(=S)NC(=O)C1=Cc1ccc(F)cc1	> 100
O=C1NC(=O)C(=Cc2ccc(F)cc2)C(=O)N1	89
O=C1NC(=S)NC(=O)C1=Cc1ccc(O)cc1	> 100
CN(C)c1ccc(/C=C/C=C2C(=O)NC(=O)NC2=O)cc1	0.05
COc1ccc(C=C2C(=O)NC(=S)NC2=O)cc1	87
O=C1NC(=O)C(=Cc2ccccc2)C(=O)N1	517
CN1C(=O)C(=Cc2ccc(O)cc2)C(=O)N(C)C1=O	> 100
O=C1NC(=O)C(=Cc2ccc(O)cc2)C(=O)N1	4
O=C1NC(=S)NC(=O)C1=C/C=C/c1ccccc1	> 100
CN1C(=O)C(=Cc2ccc(F)cc2)C(=O)N(C)C1=O	> 100
CN1C(=O)C(=Cc2ccccc2)C(=O)N(C)C1=O	> 100
CN1C(=O)C(=Cc2ccc(N(C)C)cc2)C(=O)N(C)C1=O	> 100
O=C1NC(=O)C(=Cc2ccc([N+](=O)[O-])cc2)C(=O)N1	105
CN1C(=O)C(=Cc2ccc(C(=O)O)cc2)C(=O)N(C)C1=O	> 100
O=C1NC(=S)NC(=O)C1=Cc1ccc([N+](=O)[O-])cc1	> 100
O=C1NC(=S)NC(=O)C1=Cc1cccc([N+](=O)[O-])c1	> 100
O=C1NC(=S)NC(=O)C1=Cc1ccc(C(=O)O)cc1	> 100
